From ChEMBL document CHEMBL1955770, “Inhibition of S/G2 phase CDK4 reduces mitotic fidelity” (J Biol Chem, 2006)

Experiments:
[1] = target: Mitogen-activated protein kinase 8 (Homo sapiens) (UniProt P45983); assay: Inhibition of JNK1 at 1 uM
[2] = target: Serine/threonine-protein kinase 17A (Homo sapiens) (UniProt Q9UEE5); assay: Inhibition of STK17A at 1 uM
[3] = target: Ephrin type-B receptor 4 (Homo sapiens) (UniProt P54760); assay: Inhibition of EPHB4 at 1 uM
[4] = target: Tyrosine-protein kinase ABL2 (Homo sapiens) (UniProt P42684); assay: Inhibition of ABL2 at 1 uM
In short: (§1)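 Competition binding screen across a kinase panel with compound at 1 μM. Read-out is % competition. Kinases not hit at this concentration were scored '<50'. No Kd was determined for hits.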

[5] = target: Platelet-derived growth factor receptor beta (Homo sapiens) (UniProt P09619); assay: Inhibition of PDGFRB at 1 uM
[6] = target: Mitogen-activated protein kinase 11 (Homo sapiens) (UniProt Q15759); assay: Inhibition of p38-beta at 1 uM
[7] = target: Receptor tyrosine-protein kinase erbB-2 (Homo sapiens) (UniProt P04626); assay: Inhibition of ERBB2 at 1 uM
[8] = target: Tyrosine-protein kinase TXK (Homo sapiens) (UniProt P42681); assay: Inhibition of TXK at 1 uM
[9] = target: Serine/threonine-protein kinase ULK3 (Mus musculus) (UniProt Q3U3Q1); assay: Inhibition of mouse ULK3 at 1 uM
[10] = target: RAF proto-oncogene serine/threonine-protein kinase (Homo sapiens) (UniProt P04049); assay: Inhibition of RAF1 at 1 uM
[11] = target: Tyrosine-protein kinase JAK1 (Homo sapiens) (UniProt P23458); assay: Inhibition of JAK1(Kin.Dom.1) at 1 uM
[12] = target: Proto-oncogene tyrosine-protein kinase ROS (Homo sapiens) (UniProt P08922); assay: Inhibition of ROS1 at 1 uM
[13] = target: TRAF2 and NCK-interacting protein kinase (Homo sapiens) (UniProt Q9UKE5); assay: Inhibition of TNIK at 1 uM
[14] = target: Death-associated protein kinase 3 (Homo sapiens) (UniProt O43293); assay: Inhibition of DAPK3 at 1 uM
[15] = target: Serine/threonine-protein kinase B-raf (Homo sapiens) (UniProt P15056); assay: Inhibition of BRAF at 1 uM; in short: as §1
[16] = target: Tyrosine-protein kinase Lck (Homo sapiens, UniProt P06239); assay: Inhibition of LCK at 1 uM
[17] = target: Fibroblast growth factor receptor 1 (Homo sapiens) (UniProt P11362); assay: Inhibition of FGFR1 at 1 uM
[18] = target: Serine/threonine-protein kinase Nek9 (Homo sapiens) (UniProt Q8TD19); assay: Inhibition of NEK9 at 1 uM
[19] = target: Tyrosine-protein kinase FRK (Homo sapiens) (UniProt P42685); assay: Inhibition of FRK at 1 uM
[20] = target: Death-associated protein kinase 2 (Homo sapiens) (UniProt Q9UIK4); assay: Inhibition of DAPK2 at 1 uM
[21] = target: Tyrosine-protein kinase Fyn (Homo sapiens) (UniProt P06241); assay: Inhibition of FYN at 1 uM
[22] = test system: Serine/threonine-protein kinase B-raf (Homo sapiens), P15056 [V600E]; assay: Inhibition of BRAF(V600E) at 1 uM; in short: as §1
[23] = target: Calcium/calmodulin-dependent protein kinase type II subunit gamma (Homo sapiens) (UniProt Q13555); assay: Inhibition of CAMK2G at 1 uM
In short: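 Competition binding screen against a kinase panel, compound tested at a single concentration of 1 μM. Read-out is % competition, where higher scores mark stronger hits. Kinases not hit in the primary screen are reported as '<50'. No Kd values were determined.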

[24] = target: Myotonin-protein kinase (Homo sapiens) (UniProt Q09013); assay: Inhibition of DMPK at 1 uM
[25] = target: STE20-like serine/threonine-protein kinase (Homo sapiens) (UniProt Q9H2G2); assay: Inhibition of SLK at 1 uM
[26] = target: Serine/threonine-protein kinase 10 (Homo sapiens) (UniProt O94804); assay: Inhibition of STK10 at 1 uM
[27] = target: Cytoplasmic tyrosine-protein kinase BMX (Homo sapiens) (UniProt P51813); assay: Inhibition of BMX at 1 uM; in short: as §1
[28] = target: Casein kinase II subunit alpha (Homo sapiens) (UniProt P68400); assay: Inhibition of CSNK2A1 at 1 uM
[29] = target: Ribosomal protein S6 kinase alpha-2 (Homo sapiens) (UniProt Q15349); assay: Inhibition of RPS6KA2 Kin.Dom. 1 at 1 uM
[30] = target: Dual specificity protein kinase TTK (Homo sapiens) (UniProt P33981); assay: Inhibition of TTK at 1 uM
[31] = target: Ephrin type-A receptor 7 (Homo sapiens) (UniProt Q15375); assay: Inhibition of EPHA7 at 1 uM
[32] = target: Protein-tyrosine kinase 2-beta (Homo sapiens) (UniProt Q14289); assay: Inhibition of PTK2B at 1 uM
[33] = target: RAC-alpha serine/threonine-protein kinase (Homo sapiens) (UniProt P31749); assay: Inhibition of AKT1 at 1 uM; in short: as §1
Insulin receptor = Insulin receptor (Homo sapiens, UniProt P06213); assay: Inhibition of INSR at 1 uM
[34] = target: Tyrosine-protein kinase CSK (Homo sapiens) (UniProt P41240); assay: Inhibition of CSK at 1 uM
[35] = target: Leukocyte tyrosine kinase receptor (Homo sapiens) (UniProt P29376); assay: Inhibition of LTK at 1 uM
[36] = target: Cyclin-dependent kinase 5 (Homo sapiens) (UniProt Q00535); assay: Inhibition of CDK5 at 1 uM
[37] = target: Serine/threonine-protein kinase PAK 3 (Homo sapiens) (UniProt O75914); assay: Inhibition of PAK3 at 1 uM
[38] = target: Mitogen-activated protein kinase 1 (Homo sapiens) (UniProt P28482); assay: Inhibition of ERK2 at 1 uM
[39] = target: Serine/threonine-protein kinase PAK 4 (Homo sapiens) (UniProt O96013); assay: Inhibition of PAK4 at 1 uM
[40] = target: Myosin light chain kinase 2, skeletal/cardiac muscle (Homo sapiens) (UniProt Q9H1R3); assay: Inhibition of MYLK2 at 1 uM
[41] = target: Calcium/calmodulin-dependent protein kinase type II subunit alpha (Homo sapiens) (UniProt Q9UQM7); assay: Inhibition of CAMK2A at 1 uM; in short: as §1
[42] = target: Receptor-type tyrosine-protein kinase FLT3 (Homo sapiens) (UniProt P36888); assay: Inhibition of FLT3 at 1 uM
[43] = target: LIM domain kinase 1 (Homo sapiens) (UniProt P53667); assay: Inhibition of LIMK1 at 1 uM
[44] = target: Calcium/calmodulin-dependent protein kinase type 1 (Homo sapiens) (UniProt Q14012); assay: Inhibition of CAMK1 at 1 uM; in short: as §1
[45] = target: Tyrosine-protein kinase JAK2 (Homo sapiens) (UniProt O60674); assay: Inhibition of JAK2(Kin.Dom.2) at 1 uM

Serine/threonine-protein kinase 17A (Homo sapiens), sequence (Q9UEE5 whole entry): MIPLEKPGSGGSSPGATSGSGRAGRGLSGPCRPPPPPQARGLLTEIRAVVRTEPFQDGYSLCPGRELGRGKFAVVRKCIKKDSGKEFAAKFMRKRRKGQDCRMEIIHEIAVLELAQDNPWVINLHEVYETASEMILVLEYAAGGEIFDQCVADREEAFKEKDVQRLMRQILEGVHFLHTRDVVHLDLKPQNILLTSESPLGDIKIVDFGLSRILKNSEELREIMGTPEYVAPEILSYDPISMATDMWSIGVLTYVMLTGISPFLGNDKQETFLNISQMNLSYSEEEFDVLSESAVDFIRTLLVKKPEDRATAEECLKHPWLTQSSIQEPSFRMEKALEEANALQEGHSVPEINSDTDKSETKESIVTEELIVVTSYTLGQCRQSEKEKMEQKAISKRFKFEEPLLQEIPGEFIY
TRAF2 and NCK-interacting protein kinase (Homo sapiens), sequence (Q9UKE5 whole entry, looked up): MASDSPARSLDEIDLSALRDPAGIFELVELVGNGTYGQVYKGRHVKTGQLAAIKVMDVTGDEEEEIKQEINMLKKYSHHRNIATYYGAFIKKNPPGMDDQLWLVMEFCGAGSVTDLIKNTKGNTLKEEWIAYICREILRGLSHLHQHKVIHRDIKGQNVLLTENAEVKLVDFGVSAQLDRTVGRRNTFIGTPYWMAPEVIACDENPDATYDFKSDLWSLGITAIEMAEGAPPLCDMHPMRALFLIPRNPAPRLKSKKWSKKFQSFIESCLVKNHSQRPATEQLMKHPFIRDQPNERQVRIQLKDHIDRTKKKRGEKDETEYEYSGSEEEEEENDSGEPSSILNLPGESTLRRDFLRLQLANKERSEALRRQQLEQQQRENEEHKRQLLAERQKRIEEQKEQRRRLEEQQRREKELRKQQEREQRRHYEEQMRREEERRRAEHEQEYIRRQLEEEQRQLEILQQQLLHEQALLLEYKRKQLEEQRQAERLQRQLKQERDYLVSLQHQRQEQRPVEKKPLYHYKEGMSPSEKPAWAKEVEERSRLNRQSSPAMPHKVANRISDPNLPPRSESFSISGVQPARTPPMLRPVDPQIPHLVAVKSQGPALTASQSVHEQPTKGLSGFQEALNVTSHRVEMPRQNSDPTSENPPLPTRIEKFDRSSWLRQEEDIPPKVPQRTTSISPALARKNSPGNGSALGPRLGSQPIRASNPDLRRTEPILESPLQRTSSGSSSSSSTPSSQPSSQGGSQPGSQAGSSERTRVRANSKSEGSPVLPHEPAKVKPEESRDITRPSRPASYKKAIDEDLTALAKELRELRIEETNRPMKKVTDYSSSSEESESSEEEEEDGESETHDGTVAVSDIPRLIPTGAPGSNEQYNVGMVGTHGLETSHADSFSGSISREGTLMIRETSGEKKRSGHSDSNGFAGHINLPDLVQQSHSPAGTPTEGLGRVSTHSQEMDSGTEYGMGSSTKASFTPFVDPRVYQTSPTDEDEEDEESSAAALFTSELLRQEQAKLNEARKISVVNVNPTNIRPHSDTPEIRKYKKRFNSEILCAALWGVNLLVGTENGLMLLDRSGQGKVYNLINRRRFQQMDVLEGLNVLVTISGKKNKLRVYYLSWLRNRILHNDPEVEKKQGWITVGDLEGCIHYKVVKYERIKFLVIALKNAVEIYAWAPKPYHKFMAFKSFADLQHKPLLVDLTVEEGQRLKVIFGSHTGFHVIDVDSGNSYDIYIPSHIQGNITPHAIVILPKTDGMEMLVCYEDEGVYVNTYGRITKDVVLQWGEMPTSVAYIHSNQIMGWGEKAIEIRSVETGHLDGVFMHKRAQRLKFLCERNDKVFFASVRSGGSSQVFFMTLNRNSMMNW
Cytoplasmic tyrosine-protein kinase BMX (Homo sapiens), sequence (P51813 whole entry): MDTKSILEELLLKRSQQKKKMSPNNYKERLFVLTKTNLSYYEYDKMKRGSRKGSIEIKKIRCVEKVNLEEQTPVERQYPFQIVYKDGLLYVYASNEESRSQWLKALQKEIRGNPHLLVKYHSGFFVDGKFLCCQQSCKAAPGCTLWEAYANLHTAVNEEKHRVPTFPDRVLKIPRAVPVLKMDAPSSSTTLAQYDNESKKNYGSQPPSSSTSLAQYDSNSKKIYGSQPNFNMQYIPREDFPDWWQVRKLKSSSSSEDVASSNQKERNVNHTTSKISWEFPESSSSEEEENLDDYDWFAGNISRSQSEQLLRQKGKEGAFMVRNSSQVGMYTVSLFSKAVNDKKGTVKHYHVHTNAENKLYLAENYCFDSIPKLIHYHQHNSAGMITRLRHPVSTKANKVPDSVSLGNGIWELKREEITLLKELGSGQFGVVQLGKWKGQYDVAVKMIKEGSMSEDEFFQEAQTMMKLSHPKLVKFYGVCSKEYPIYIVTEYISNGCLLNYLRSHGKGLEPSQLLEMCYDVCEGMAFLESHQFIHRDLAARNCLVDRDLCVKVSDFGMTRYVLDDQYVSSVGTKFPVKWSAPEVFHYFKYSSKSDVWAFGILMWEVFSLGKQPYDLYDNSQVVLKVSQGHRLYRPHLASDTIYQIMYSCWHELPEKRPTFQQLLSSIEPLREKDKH
Fibroblast growth factor receptor 1 (Homo sapiens), sequence (P11362 22-822 limits assumed): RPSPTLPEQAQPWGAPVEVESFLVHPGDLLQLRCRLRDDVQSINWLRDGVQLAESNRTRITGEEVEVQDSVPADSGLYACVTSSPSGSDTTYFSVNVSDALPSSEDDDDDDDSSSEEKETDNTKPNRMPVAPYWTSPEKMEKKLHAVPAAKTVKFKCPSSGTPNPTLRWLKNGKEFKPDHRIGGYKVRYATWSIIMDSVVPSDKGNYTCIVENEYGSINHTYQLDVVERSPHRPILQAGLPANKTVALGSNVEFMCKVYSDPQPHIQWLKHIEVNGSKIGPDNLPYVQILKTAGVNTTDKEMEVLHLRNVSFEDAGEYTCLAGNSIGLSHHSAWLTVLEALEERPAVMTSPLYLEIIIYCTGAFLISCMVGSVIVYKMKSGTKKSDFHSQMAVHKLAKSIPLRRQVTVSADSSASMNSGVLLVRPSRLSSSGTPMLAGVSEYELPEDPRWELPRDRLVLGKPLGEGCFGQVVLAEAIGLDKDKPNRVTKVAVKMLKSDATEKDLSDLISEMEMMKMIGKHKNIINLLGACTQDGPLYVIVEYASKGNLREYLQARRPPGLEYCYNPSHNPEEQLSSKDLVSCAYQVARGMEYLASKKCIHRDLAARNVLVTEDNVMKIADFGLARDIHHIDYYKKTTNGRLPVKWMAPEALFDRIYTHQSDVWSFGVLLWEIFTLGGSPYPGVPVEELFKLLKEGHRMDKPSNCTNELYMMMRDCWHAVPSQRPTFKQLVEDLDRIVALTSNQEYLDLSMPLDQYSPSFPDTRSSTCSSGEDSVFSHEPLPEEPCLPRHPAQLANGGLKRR
Tyrosine-protein kinase CSK (Homo sapiens), sequence (P41240 2-450 limits assumed): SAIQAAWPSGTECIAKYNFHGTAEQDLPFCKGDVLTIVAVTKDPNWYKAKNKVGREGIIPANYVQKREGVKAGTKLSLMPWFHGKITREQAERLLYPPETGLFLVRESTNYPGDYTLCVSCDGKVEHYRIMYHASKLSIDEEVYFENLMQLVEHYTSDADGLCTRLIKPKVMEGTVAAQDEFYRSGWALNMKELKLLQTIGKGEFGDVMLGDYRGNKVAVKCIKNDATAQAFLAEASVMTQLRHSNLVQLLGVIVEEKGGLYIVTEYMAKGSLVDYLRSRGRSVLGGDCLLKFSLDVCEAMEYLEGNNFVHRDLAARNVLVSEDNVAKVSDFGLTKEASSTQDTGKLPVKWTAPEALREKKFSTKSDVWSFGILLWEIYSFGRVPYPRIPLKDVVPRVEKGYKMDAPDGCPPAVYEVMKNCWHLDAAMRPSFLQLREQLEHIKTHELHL
Ephrin type-A receptor 7 (Homo sapiens), sequence (Q15375 28-998 limits assumed): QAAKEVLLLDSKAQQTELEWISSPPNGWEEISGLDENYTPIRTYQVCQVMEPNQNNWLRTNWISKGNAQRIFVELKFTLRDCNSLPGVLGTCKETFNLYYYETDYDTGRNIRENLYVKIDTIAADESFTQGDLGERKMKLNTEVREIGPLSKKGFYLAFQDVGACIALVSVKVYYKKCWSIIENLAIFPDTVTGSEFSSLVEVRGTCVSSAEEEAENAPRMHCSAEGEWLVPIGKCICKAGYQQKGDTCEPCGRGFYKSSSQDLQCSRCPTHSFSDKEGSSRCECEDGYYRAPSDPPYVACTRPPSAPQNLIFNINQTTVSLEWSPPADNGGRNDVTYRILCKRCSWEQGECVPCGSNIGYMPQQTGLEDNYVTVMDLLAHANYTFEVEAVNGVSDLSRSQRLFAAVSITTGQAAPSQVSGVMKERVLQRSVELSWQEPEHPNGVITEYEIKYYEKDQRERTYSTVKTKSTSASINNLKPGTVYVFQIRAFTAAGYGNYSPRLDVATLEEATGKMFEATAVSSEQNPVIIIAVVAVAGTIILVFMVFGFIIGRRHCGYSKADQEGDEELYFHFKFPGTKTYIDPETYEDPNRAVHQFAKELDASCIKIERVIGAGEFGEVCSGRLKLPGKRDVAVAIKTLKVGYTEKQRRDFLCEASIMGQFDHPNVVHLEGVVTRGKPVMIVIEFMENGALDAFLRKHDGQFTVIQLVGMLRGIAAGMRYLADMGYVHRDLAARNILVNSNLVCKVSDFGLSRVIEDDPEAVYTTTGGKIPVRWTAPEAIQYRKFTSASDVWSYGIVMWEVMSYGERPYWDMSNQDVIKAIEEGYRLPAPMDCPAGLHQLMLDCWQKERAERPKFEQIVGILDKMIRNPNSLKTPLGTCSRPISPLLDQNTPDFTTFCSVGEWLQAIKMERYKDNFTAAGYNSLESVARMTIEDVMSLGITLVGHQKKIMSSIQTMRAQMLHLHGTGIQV
Casein kinase II subunit alpha (Homo sapiens), sequence (P68400 whole entry, looked up): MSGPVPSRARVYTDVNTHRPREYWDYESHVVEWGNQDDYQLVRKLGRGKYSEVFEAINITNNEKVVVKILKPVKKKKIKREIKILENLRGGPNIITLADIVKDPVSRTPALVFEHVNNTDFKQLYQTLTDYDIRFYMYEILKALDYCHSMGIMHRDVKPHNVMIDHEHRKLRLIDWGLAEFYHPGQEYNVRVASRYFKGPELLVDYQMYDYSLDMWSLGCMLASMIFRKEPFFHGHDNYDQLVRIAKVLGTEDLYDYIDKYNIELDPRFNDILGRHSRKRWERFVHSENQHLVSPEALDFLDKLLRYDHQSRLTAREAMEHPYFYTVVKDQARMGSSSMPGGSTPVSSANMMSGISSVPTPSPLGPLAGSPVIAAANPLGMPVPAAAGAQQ

inhibition [1]: < 50%
inhibition [2]: 89%
inhibition [3]: < 50%
inhibition [4]: < 50%
inhibition [5]: < 50%
inhibition [6]: < 50%
inhibition [7]: < 50%
inhibition [8]: < 50%
inhibition [9]: < 50%
inhibition [10]: < 50%
inhibition [11]: 94%
inhibition [12]: < 50%
inhibition [13]: < 50%
inhibition [15]: < 50%
inhibition [16]: < 50%
inhibition [17]: < 50%
inhibition [19]: < 50%
inhibition [21]: < 50%
inhibition [22]: < 50%
inhibition [23]: < 50%
inhibition [24]: < 50%
inhibition [25]: 99%
inhibition [26]: < 50%
inhibition [27]: < 50%
inhibition [28]: < 50%
inhibition [29]: < 50%
inhibition [30]: 78%
inhibition [31]: < 50%
inhibition [32]: < 50%
inhibition [33]: < 50%
inhibition (Insulin receptor): < 50%
inhibition [34]: < 50%
inhibition [35]: < 50%
inhibition [36]: < 50%
inhibition [37]: < 50%
inhibition [38]: < 50%
inhibition [39]: < 50%
inhibition [40]: < 50%
inhibition [41]: < 50%
inhibition [42]: < 50%
inhibition [43]: < 50%
inhibition [44]: < 50%
inhibition [45]: < 50%
SMILES: CN1CCN(c2ccc(Nc3nc(N)c(C(=O)c4ccc5c(c4)OCCO5)s3)cc2)CC1
inhibition [14]: < 50%
inhibition [18]: < 50%
inhibition [20]: < 50%
